“And” between values parts separate entries of the source, which are not always exact repeats. Identical values can stand only once. “Also recorded” adds a separate entry of the source. Like-named read-outs stand apart in the source and are kept apart here. Marks after values point to notes of the source that are not given here.
Tests used:
[1] = tested on: human normal skin fibroblast FF 2441 cells; conditions: read-out: IC50, FF 2441 cells; MTS assay, ± SEM; ref Robertson et al. (2014); cited from earlier work
[2] = tested on: P. falciparum 3D7; experiment: Antimalarial activity by SYBR Green assay; type: cell-based, Plasmodium falciparum; conditions: for IC50: mean of three independent experiments ± SEM; for Antimalarial activity: summary of IC50 results
[3] = tested on: human metastatic melanoma UACC 903 cells; conditions: read-out: IC50, UACC 903 cells; MTS assay, ± SEM; ref Robertson et al. (2014); cited from earlier work
[4] = tested on: P. falciparum 3D7 parasites (asexual stage, ring stage); type: cell-based, Plasmodium falciparum; conditions: for Antimalarial activity, ranking among the three compounds tested: 2.5-20 μM, 24-72 h, microscopy
In short: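 Sorbitol-synchronized P. falciparum 3D7 in human erythrocytes (37 °C, 5% O2/5% CO2/90% N2) was treated at ring stage (8–10 h post-invasion, 4–6% parasitemia) with 2.5, 5, 10 or 20 μM test compound, or left untreated. Aliquots were taken at 24, 48 and 72 h for Giemsa-stained thin smears. Percent parasitemia and stage (rings, trophozoites, schizonts) were scored by light microscopy.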

[5] = tested on: P. falciparum gametocytes; type: cell-based, Plasmodium falciparum; conditions: 48 h
In short: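 Gametocytes came from P. falciparum cultured continuously for 6–8 weeks at >10% parasitemia, with weekly sorbitol synchronization, in human erythrocytes at 37 °C under 5% O2/5% CO2/90% N2. Gametocyte cultures were exposed to test compound at 10 or 20 μM for 48 h alongside untreated controls. Giemsa-stained smears of culture pellets were then examined by light microscopy for gametocyte morphology.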

[6] = 2.5 μM, 48 h, treated at ring stage
[7] = 2.5 μM, 72 h, treated at ring stage
[8] = 5 μM, 24 h, treated at ring stage
[9] = 5 μM, 48 h, treated at ring stage
[10] = 5 μM, 72 h, NVP = no viable parasites
[11] = 10 μM, 24 h, treated at ring stage
[12] = 10 μM, 48 h, ring-stage (R) parasites
[13] = 10 μM, 72 h, NVP = no viable parasites
[14] = 20 μM, 24 h, NVP = no viable parasites
[15] = 20 μM, 72 h, NVP = no viable parasites
[16] = up to 20 μM, 48 h, ring stage treated
[17] = 20 μM, 48 h, ring-stage (R) parasites, NVP = no viable parasites

| IC50 ([2]; read-out: IC50, 3D7, 72 h) | SMILES | IC50 [1] | Inhibition of parasite growth ([2]; 20 μM, 72 h) | Antimalarial activity [2] | IC50 [3] | Percent parasitemia and parasite growth stage [4, 6] | Percent parasitemia and parasite growth stage [4, 7] | Percent parasitemia and parasite growth stage [4, 8] | Percent parasitemia and parasite growth stage [4, 9] | Percent parasitemia and parasite growth stage [4, 10] | Percent parasitemia and parasite growth stage [4, 11] | Percent parasitemia and parasite growth stage [4, 12] | Percent parasitemia and parasite growth stage [4, 13] | Percent parasitemia and parasite growth stage [4, 14] | Percent parasitemia and parasite growth stage [4, 15] | Antimalarial activity, ranking among the three compounds tested [4] | Inhibition of parasite growth [2, 16] | Percent parasitemia and parasite growth stage [4, 17] | also measured |
| --- | --- | --- | --- | --- | --- | --- | --- | --- | --- | --- | --- | --- | --- | --- | --- | --- | --- | --- | --- |
| 13.3 ± 0.44 µM | CCC(=O)NCC1(C)CCCC2(C)c3ccc(C(C)C)cc3CCC12 (stereo not drawn) [2c, N-dehydroabietylpropionamide] | > 100 µM | complete inhibition | good to excellent antimalarial activity | 89.4 ± 3.3 µM |  |  |  |  |  |  |  |  |  |  |  |  |  |  |
| 0.36 ± 0.13 µM | CC(C)c1ccc2c(c1)CCC1C(C)(CNC(=O)c3ccccc3)CCCC21C (stereo not drawn) [2d, N-dehydroabietylbenzamide] | > 100 µM |  | good to excellent antimalarial activity; also recorded: most potent antimalarial activity | > 100 µM |  |  |  |  |  |  |  |  |  |  |  |  |  |  |
| ~90.6 µM and 90.6 µM | CC(C)c1ccc2c(c1)CC[C@H]1[C@](C)(CNC(c3ccccc3)(c3ccccc3)c3ccccc3)CCC[C@]21C [2f] | > 100 µM | not inhibitory |  | > 100 µM |  |  |  |  |  |  |  |  |  |  |  |  |  |  |
| 8.2 ± 0.48 µM | CC(C)C1=CC2=CC[C@H]3[C@](C)(CN)CCC[C@]3(C)[C@H]2CC1 [4d, abietylamine] | 8.3 ± 0.41 µM |  |  | 2.1 ± 0.25 µM | 20.4 ± 1.3 (R) % | 10.0 ± 0.5 (T) % | 6.0 ± 0.4 (T) % | 16.1 ± 1.5 (R) % | 9.0 ± 0.4 (T) ^b % | 4.3 ± 0.4 (T) % | 10.1 ± 0.6% | 8.3 ± 0.1 (T) ^b % | 3.7 ± 0.3 (T) % | NVP ^b | moderately active |  |  | Inhibition of parasite growth ([4]; 2.5 μM, by 72 h): about 50%; Parasites developed into trophozoites ([4]; 20 μM, 24 h period): ~ 60%; Percent parasitemia and parasite growth stage ([4]; 20 μM, 48 h, ring-stage (R) parasites, NVP = no viable parasites, listed as Abietylamine): 2.4 ± 0.5%; Percent parasitemia and parasite growth stage ([4]; 20 μM, 48 h, ring-stage (R) parasites, NVP = no viable parasites, listed as abietylamine): ~ 2.4%; Parasites at the trophozoite and schizont stages ([4]; 20 μM, 48 h, share of those that developed into trophozoites): ~ 45%; Effect on parasites ([4]; 20 μM, by 72 h): completely killed the parasites |
|  | CC(C)C1=CC2=CC[C@@H]3[C@](C)(CCC[C@@]3(C)C(=O)O)[C@H]2CC1 [compound 3, abietic acid] | > 100 µM |  |  | > 100 µM | 21.6 ± 1.0 (R) % | 20.6 ± 1.2 (T) % | 6.0 ± 0.3 (T) % | 22.0 ± 1.3 (R) % | 20.6 ± 0.4 (T) % | 5.7 ± 0.3 (T) % | 22.3 ± 0.6 (R) % | 20.0 ± 0.2 (T) % | 5.9 ± 0.4 (T) % | 15.1 ± 0.3 (T) % | negligibly active | negligible activity | 20.6 ± 0.9 (R) % | IC50 ([2]; Plasmodium falciparum, 3D7, 72 h, read-out: IC50, 3D7, 72 h): ~82 µM; Effect on parasite growth ([4]; 20 μM, second life cycle): noticeably inhibit parasite growth; Effect on parasite growth ([4]; 2.5, 5, and 10 μM, 72 h culturing period): no effect on parasite growth; Gametocidal effect ([5]; 10 and 20 μM): no activity; also recorded: no effect on gametocytes |

| SMILES | IC50 ([2]; read-out: IC50, 3D7, 72 h) | IC50 [1] | Inhibition of parasite growth ([2]; 20 μM, 72 h) | Antimalarial activity [2] | IC50 [3] | Percent parasitemia and parasite growth stage [4, 6] | Percent parasitemia and parasite growth stage [4, 7] | Percent parasitemia and parasite growth stage [4, 8] | Percent parasitemia and parasite growth stage [4, 9] | Percent parasitemia and parasite growth stage [4, 10] | Percent parasitemia and parasite growth stage [4, 11] | Percent parasitemia and parasite growth stage [4, 12] | Percent parasitemia and parasite growth stage [4, 13] | Percent parasitemia and parasite growth stage [4, 14] | Percent parasitemia and parasite growth stage [4, 15] | Antimalarial activity, ranking among the three compounds tested [4] | Inhibition of parasite growth [2, 16] | Percent parasitemia and parasite growth stage [4, 17] | also measured |
| --- | --- | --- | --- | --- | --- | --- | --- | --- | --- | --- | --- | --- | --- | --- | --- | --- | --- | --- | --- |
| CC(C)c1ccc2c(c1)CC[C@H]1[C@](C)(CN)CCC[C@]21C [compound 1, dehydroabietylamine] | 1.8 ± 0.22 µM | 8.9 ± 0.68 µM |  |  | 1.4 ± 0.24 µM | 10.3 ± 1.3 (R) % | 9.1 ± 0.5 (T) ^b % | 5.5 ± 0.3 (T) % | 6.1 ± 1.5 (T, S, R) % | NVP | 3.3 ± 0.3 (T) % |  | NVP | NVP^c | NVP | most active | efficiently inhibited parasite growth in a dose dependent manner | NVP | Parasites developed into trophozoites ([4]; 10 μM, 24 h treatment): ~ 60%; Remaining trophozoites still at the trophozoite and schizont stages, unhealthy ([4]; 10 μM, 48 h): ~ 73%; Percent parasitemia and parasite growth stage ([4]; 10 μM, 48 h, ring-stage (R) parasites, listed as Dehydroabietylamine): 2.5 ± 0.2%; Percent parasitemia and parasite growth stage ([4]; 10 μM, 48 h, ring-stage (R) parasites, listed as dehydroabietylamine): ~ 2.5%; Trophozoites matured into healthy schizonts ([4]; 10 μM, by 48 h): ~ 27%; Effect on parasite development ([4]; 20 μM, 24 h): completely inhibited parasite development into trophozoites; Gametocidal effect ([5]; 10 μM): gametocytes shrunk and condensed into non-viable, rounded condensed bodies; Gametocidal effect ([5]; 20 μM): completely lysed gametocytes |

Source: paper PMC4480188 (Experimental parasitology, 2015)
